Series [1] deals with Rattus norvegicus. The series is described as follows: Hyperglycemic activity and change in blood glucose concentration was reported 2 hours after administration of 100 mg/Kg perorally. In kind it is functional. In short, it runs like this:
(§1)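 Overnight-fasted rats dosed orally at 100 mg/kg as a suspension in 1% tragacanth in distilled water. Tail capillary blood sampled at 0, 2 and 4 h after dosing. Serum glucose measured by spectrophotometry of enzymatically produced NADH2. Change is expressed relative to time zero as mean ± SEM of four animals; plus means a rise, minus a fall; p<0.05 marks significance.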

For series [2], the system named is Rattus norvegicus. The experiment in a line: Hyperglycemic activity and change in blood glucose concentration was reported 4 hours after administration (100 mg/Kg perorally). Type of series: functional. The procedure, abridged: as §1
Series [3] in a line: Partition coefficient (logP). The conditions noted are these: octanol/water. Type of series: physicochemical. The procedure, abridged: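 Partition coefficient calculated as P = C(octanol)/C(H2O), using the method of Fujita et al.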
Series [4] has as its system Rattus norvegicus. The experiment in a line: Hyperglycemic activity and change in blood glucose concentration was reported 2 hours after administration of 100 mg/Kg perorally. Type of series: functional. The procedure, abridged:
as §1

Series [5] concerns Rattus norvegicus. The experiment in a line: Hyperglycemic activity and change in blood glucose concentration was reported 4 hours after administration of 100 mg/Kg perorally. In kind it is functional. The procedure, abridged: as §1

Turning to `CC(=O)OCCCC1=CCN(NC(=O)c2ccccc2)CC1`, the Change with Rattus norvegicus [1] is listed as 2%; in the series on Rattus norvegicus [2] it was 3%. The molecule also had a lipophilicity (logP) in series [3] of 1.52.

Turning to `CC(=O)OCCCC1=CCCN(NC(=O)c2ccccc2)C1`, the results for the Change in the series on Rattus norvegicus [1] and in the series on Rattus norvegicus [2] were -8% and 7%, respectively. Further, in series [3], the logP is 1.49.

With `COCCCC1=CCN(NC(=O)c2ccccc2)CC1`, the Change in the series with Rattus norvegicus [1] was 1%; with Rattus norvegicus [2], -9%. This molecule also gave a log partition coefficient (logP) in series [3] of 1.49.

On to `COC(=O)CCC1=CCCN(NC(=O)c2ccccc2)C1`, for which the Change with Rattus norvegicus [1] is -2%; with Rattus norvegicus [2] it was 6%. Moreover, in series [3], the logP was 0.74.

For `CCCNC(=O)NS(=O)(=O)c1ccc(Cl)cc1` [CHLORPROPAMIDE], the Change in the series on Rattus norvegicus [2] is listed as -38%; in the series with Rattus norvegicus [4], -42%.

As to `CC1=CCN(NC(=O)c2ccccc2)CC1`, the Change with Rattus norvegicus [1] stood at 48%; in the series on Rattus norvegicus [2], 43%. For the same molecule, the lipophilicity (logP) in series [3] is 1.2.

On to `COCCCC1=CCCN(NC(=O)c2ccccc2)C1`, for which the Change in the series on Rattus norvegicus [1] was -10%; in the series on Rattus norvegicus [2], -11%. The log partition coefficient (logP) in series [3] is 0.908.

Regarding `O=C(O)CCC1=CCN(NC(=O)c2ccccc2)CC1`, the Change with Rattus norvegicus [1] is given as -4%; in the series on Rattus norvegicus [2], 7%. The same molecule came in with a lipophilicity (logP) in series [3] of 1.

For the molecule `O=C(NN1CC=C(CO)CC1)c1ccccc1`, the Change is recorded as -10% in the series on Rattus norvegicus [1] and -14% with Rattus norvegicus [2]. Also, the logP in series [3] is 0.643.

For the molecule `CC(O)C1=CCN(NC(=O)c2ccccc2)CC1` (stereo unspecified), the Change was -10% with Rattus norvegicus [1] and -5% in the series with Rattus norvegicus [2]. The same molecule showed a logP in series [3] of 0.0414.

Regarding `O=C(NN1CC=CCC1)c1ccccc1`, the Change in the series with Rattus norvegicus [1] was determined as 78%; in the series on Rattus norvegicus [2] it was 50%.

As to `C=C1C=CCN(NC(=O)c2ccccc2)C1`, the Change amounted to 4% in the series on Rattus norvegicus [2] and 5% in the series with Rattus norvegicus [4]. The logP in series [3] is 1.37.

On to `COC(=O)CCC1=CCN(NC(=O)c2ccccc2)CC1`, for which the Change with Rattus norvegicus [1] and in the series on Rattus norvegicus [2] was -9% each time. In series [3], the log partition coefficient (logP) was 0.949.

Consider `O=C(NN1CC=C(CCCO)CC1)c1ccccc1`, for which the values for the Change in the series on Rattus norvegicus [1] and in the series on Rattus norvegicus [2] were 4% and -6%, respectively. Further, in series [3], the logP is 1.22.

With `O=C(NN1CCC=CC1=O)c1ccccc1`, the Change came to 1% in the series on Rattus norvegicus [1] and 4% in the series with Rattus norvegicus [2]. The lipophilicity (logP) in series [3] is 1.17.

With `COC1=CCN(NC(=O)c2ccccc2)CC1`, the values for the Change in the series with Rattus norvegicus [4] and in the series on Rattus norvegicus [5] were 5% and 7%, respectively. In series [3], this molecule had a lipophilicity (logP) of 1.16.

Turning to `CC(=O)C1=CCN(NC(=O)c2ccccc2)CC1`, the figures for the Change in the series with Rattus norvegicus [1] and in the series on Rattus norvegicus [2] were -12% and -19%, respectively. This molecule gave a logP in series [3] of 0.38.

As to `CC1=C(C)CN(NC(=O)c2ccccc2)CC1`, the Change in the series with Rattus norvegicus [1] is 27%; in the series on Rattus norvegicus [2], 20%. Besides, the lipophilicity (logP) in series [3] was 1.35.

For `O=C(NN1CCC=C(F)C1)c1ccccc1`, the Change with Rattus norvegicus [1] stood at 64%; with Rattus norvegicus [2], 42%. In series [3], this molecule gave a log partition coefficient (logP) of 1.27.

With `O=C(NN1CCC=C(CCCO)C1)c1ccccc1`, the Change in the series on Rattus norvegicus [1] is reported as -2%; with Rattus norvegicus [2], -6%. Further, in series [3], the lipophilicity (logP) is 1.12.

On to `CC1=CCCN(NC(=O)c2ccccc2)C1`, for which the Change with Rattus norvegicus [1] amounted to 124%; with Rattus norvegicus [2] it was 116%. This molecule also showed a log partition coefficient (logP) in series [3] of 1.37.

Consider `COC1=CCCN(NC(=O)c2ccccc2)C1`, for which the Change with Rattus norvegicus [2] was -9%; with Rattus norvegicus [4], -7%. The molecule also showed a logP in series [3] of 1.62.

`CC(=O)C1=CCCN(NC(=O)c2ccccc2)C1`: the Change in the series on Rattus norvegicus [1] was -5%; in the series on Rattus norvegicus [2] it was -17%. The molecule also had a logP in series [3] of -0.0969.

For `CC(O)C1=CCCN(NC(=O)c2ccccc2)C1` (stereo unspecified), the Change with Rattus norvegicus [1] is -8%; in the series on Rattus norvegicus [2] it was -16%. In series [3], this molecule showed a lipophilicity (logP) of 0.447.

For the molecule `O=C(O)CCC1=CCCN(NC(=O)c2ccccc2)C1`, the Change in the series on Rattus norvegicus [1] is reported as -14%; in the series on Rattus norvegicus [2], -4%. Besides, the lipophilicity (logP) in series [3] was 1.18.

`CC1CC=CCN1NC(=O)c1ccccc1` (stereo unspecified): the Change in the series on Rattus norvegicus [1] is 12%; in the series with Rattus norvegicus [2] it was 16%. The lipophilicity (logP) in series [3] is 0.699.

These data come from ChEMBL document CHEMBL1123654, “Synthesis of N-(3,6-dihydro-1(2H)-pyridinyl)benzamides with hyperglycemic-hypoglycemic activity” (J Med Chem, 1987).
